Experimental findings from ChEMBL document CHEMBL2029315 (Bioorg Med Chem Lett, 2012) are described below.

Assay [1] concerns U-937. Nature of the assay: Induction of human U937 cells attachment at 0.1 to 1000 nM treated for 24 hrs measured after 60 hrs. In kind it is functional, cell-based. In short, it runs like this:
(§1)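 Floating and attached cells counted 60 hr after treatment, giving proliferation (total count) and attachment. Mean ± SEM of five independent experiments.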

The target in assay [2] is T1, Protein kinase C epsilon type (Homo sapiens) (UniProt Q02156).
T1 sequence (whole entry): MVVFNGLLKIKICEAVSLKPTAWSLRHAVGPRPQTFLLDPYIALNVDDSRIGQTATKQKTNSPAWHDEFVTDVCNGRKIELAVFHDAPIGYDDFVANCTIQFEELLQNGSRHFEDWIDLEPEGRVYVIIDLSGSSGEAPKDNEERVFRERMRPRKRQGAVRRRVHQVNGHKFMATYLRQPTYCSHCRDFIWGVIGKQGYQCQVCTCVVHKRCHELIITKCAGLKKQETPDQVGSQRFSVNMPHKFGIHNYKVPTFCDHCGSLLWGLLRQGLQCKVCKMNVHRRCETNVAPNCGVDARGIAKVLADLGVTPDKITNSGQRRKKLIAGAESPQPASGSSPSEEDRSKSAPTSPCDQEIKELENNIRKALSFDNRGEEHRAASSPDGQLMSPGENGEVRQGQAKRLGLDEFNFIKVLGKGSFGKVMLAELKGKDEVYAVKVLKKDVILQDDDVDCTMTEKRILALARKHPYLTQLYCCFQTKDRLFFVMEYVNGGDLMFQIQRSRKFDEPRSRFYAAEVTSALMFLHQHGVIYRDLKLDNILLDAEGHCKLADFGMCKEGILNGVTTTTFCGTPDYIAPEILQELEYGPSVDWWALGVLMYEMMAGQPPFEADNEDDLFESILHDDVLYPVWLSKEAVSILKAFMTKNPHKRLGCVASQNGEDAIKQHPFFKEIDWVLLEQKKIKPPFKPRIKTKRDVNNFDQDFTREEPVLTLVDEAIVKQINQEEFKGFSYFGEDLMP
Nature of the assay: Modulation of PKCepsilon in human K562 cells assessed as […] after 24 hrs by Western blotting analysis. It counts as cell-based. An outline of the steps:
(§2)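 K562 cells (150,000 cells/ml) treated 24 hr after plating with a dose range for 24 hr. Total cell lysates analysed by Western blot for C1 domain-containing proteins, with actin as loading control. Representative of three independent experiments.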
(In general: A western blot detects proteins with antibodies after separation by electrophoresis.)

Assay [3] concerns the target T2, Ras guanyl-releasing protein 3 (Homo sapiens) (UniProt Q8IV61).
T2 sequence (whole entry): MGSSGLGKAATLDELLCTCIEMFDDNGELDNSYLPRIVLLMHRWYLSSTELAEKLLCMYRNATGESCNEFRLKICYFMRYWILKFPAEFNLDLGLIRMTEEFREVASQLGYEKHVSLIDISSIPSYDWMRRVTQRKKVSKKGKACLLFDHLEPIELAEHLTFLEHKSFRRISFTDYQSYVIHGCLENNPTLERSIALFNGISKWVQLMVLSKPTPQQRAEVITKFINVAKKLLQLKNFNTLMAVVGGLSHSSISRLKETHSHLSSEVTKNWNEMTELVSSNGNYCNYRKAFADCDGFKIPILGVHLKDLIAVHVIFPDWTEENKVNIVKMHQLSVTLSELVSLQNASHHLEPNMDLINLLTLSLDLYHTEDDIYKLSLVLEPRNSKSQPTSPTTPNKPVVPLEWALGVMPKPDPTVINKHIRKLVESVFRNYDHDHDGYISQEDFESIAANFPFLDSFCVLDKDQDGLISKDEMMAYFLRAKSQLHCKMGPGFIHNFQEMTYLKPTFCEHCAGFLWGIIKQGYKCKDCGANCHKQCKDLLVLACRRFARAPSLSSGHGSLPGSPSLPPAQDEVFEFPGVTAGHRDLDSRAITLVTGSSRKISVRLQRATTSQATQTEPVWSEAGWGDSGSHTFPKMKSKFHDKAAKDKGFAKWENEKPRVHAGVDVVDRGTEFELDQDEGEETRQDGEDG
Nature of the assay: Modulation of RASGRP3 in human K562 cells assessed as […] after 24 hrs by Western blotting analysis. In kind it is cell-based. An outline of the steps:
as §2

Assay [4] deals with U-937. Nature of the assay: Antiproliferative activity against human U937 cells at 0.1 to 1000 nM after 60 hrs. It counts as functional, cell-based. In short, it runs like this:
as §1

Assay [5] deals with MV4-11. Nature of the assay: Antiproliferative activity against human MV411 cells after 60 hrs in presence of PMA. In kind it is functional, cell-based. An outline of the steps:
(§3)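 K562 or MV4-11 cells were seeded, then exposed to compound 24 h later alongside 10 nM PMA. Total cell number was counted 60 h after treatment. Data are mean ± SEM of three independent experiments.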

Assay [6] relates to MV4-11. Nature of the assay: Inhibition of PMA-induced human MV411 cell attachment treated for 24 hrs measured after 60 hrs. It counts as functional, cell-based.
Assay [7] concerns K562. Nature of the assay: Antiproliferative activity against human K562 cells after 60 hrs in presence of PMA.
Assay [8] in a line: Binding affinity to PKC.
Assay [9] concerns K562. Nature of the assay: Inhibition of bryostatin1-induced human K562 cell attachment treated for 24 hrs measured after 60 hrs. It counts as functional, cell-based.
Assay [10] relates to U-937. Nature of the assay: Induction of human U937 cells attachment at 0.1 to 3000 nM treated for 24 hrs measured after 60 hrs. It counts as functional, cell-based. An outline of the steps: (§4)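 U937 cells were seeded, then treated 24 h later across a concentration series. Floating and attached cells were counted separately 60 h after treatment, giving proliferation and attachment read-outs. Data are mean ± SEM of five independent experiments.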

Assay [11] relates to MV4-11. Nature of the assay: Antiproliferative activity against human MV411 cells after 60 hrs in presence of PMA.
The test system of assay [12] is MV4-11. Nature of the assay: Inhibition of bryostatin1-induced human MV411 cell attachment treated for 24 hrs measured after 60 hrs. In kind it is functional, cell-based.
Assay [13] deals with U-937. Nature of the assay: Antiproliferative activity against human U937 cells at 0.1 to 3000 nM after 60 hrs. In kind it is functional, cell-based. An outline of the steps: as §4
The subject of assay [14] is K562. Nature of the assay: Inhibition of PMA-induced human K562 cell attachment treated for 24 hrs measured after 60 hrs. It counts as functional, cell-based.
Assay [15] relates to K562. Nature of the assay: Antiproliferative activity against human K562 cells after 60 hrs in presence of PMA. In kind it is functional, cell-based. In short, it runs like this: as §3
The target of assay [16] is Protein kinase C beta type (Homo sapiens) (UniProt P05771). Nature of the assay: Modulation of PKCbeta in human K562 cells assessed as protein down-regulation after 24 hrs by Western blotting analysis. In kind it is cell-based. In short, it runs like this:
as §2

For assay [17], the target named is Protein kinase C delta type (Homo sapiens) (UniProt Q05655). Nature of the assay: Modulation of PKCdelta in human K562 cells assessed as protein down-regulation after 24 hrs by Western blotting analysis. It counts as cell-based. In short, it runs like this:
as §2

The subject of assay [18] is U-937. Nature of the assay: Inhibition of PMA-induced human U937 cell attachment treated for 24 hrs measured after 60 hrs. In kind it is functional, cell-based. An outline of the steps: as §1
Assay [19] relates to U-937. Nature of the assay: Inhibition of PMA-induced human U937 cells antiproliferation activity after 60 hrs. It counts as functional, cell-based. An outline of the steps:
as §1

Active and inactive are the calls of the source. The calls are words filed in the database; no cut-off is given here.

Chain of Protein kinase C beta type (Homo sapiens) (P05771 2-671 limits assumed): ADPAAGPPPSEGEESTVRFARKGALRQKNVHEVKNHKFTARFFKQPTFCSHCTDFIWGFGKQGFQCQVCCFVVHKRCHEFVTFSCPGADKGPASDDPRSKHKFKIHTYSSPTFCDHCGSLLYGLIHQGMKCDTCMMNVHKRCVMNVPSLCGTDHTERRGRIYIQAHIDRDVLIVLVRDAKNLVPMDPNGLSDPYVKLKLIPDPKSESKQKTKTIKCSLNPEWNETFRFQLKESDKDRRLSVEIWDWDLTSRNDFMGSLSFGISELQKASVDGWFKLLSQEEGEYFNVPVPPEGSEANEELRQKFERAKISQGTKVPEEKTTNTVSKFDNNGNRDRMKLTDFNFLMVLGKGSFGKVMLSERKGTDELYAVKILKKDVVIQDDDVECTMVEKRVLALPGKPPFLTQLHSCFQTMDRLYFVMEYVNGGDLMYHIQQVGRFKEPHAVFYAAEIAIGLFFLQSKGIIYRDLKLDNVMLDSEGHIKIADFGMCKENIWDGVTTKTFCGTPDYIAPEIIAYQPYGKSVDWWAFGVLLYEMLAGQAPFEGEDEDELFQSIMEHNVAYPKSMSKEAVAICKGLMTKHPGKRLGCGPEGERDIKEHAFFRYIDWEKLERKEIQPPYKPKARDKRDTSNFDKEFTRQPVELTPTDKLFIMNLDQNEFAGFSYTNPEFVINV
Chain of Protein kinase C delta type (Homo sapiens) (Q05655 whole entry, looked up): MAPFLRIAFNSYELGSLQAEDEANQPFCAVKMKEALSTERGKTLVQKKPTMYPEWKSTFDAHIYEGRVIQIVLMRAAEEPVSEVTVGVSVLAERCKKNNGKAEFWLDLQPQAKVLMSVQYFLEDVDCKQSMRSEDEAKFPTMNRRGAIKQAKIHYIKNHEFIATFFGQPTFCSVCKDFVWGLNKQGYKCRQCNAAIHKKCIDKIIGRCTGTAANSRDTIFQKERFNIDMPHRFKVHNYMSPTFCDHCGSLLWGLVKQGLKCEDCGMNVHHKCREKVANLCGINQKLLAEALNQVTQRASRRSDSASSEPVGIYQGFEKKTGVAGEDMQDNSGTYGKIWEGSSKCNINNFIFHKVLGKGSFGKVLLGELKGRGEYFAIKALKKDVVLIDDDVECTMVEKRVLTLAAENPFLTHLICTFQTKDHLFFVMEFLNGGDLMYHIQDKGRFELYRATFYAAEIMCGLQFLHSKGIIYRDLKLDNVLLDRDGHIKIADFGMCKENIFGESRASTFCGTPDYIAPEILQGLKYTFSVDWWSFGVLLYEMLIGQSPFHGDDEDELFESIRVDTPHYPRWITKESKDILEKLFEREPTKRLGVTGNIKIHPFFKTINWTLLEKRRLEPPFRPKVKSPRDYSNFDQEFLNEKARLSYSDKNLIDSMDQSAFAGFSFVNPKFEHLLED

Turning to `CCCCCCCCCCCCCC(=O)O[C@@H]1[C@@H](C)[C@@]2(O)[C@@H](C=C(CO)C[C@]3(O)C(=O)C(C)=C[C@@H]23)[C@@H]2C(C)(C)[C@]12OC(C)=O`, the outcome in [1], in assay [2], in [3] and in assay [4] was Active.
The term Ki denotes the dissociation constant of the complex between target and ligand, obtained from inhibition or displacement. Read a high Ki as weaker binding. On to `C=C1C[C@H]2C[C@@H]3O[C@@H](CC(=C)C3(C)C)C[C@@H](O)CC(=O)O[C@@H]([C@@H](C)O)C[C@@H]3C/C(=C\C(=O)OC)[C@H](OC(=O)/C=C/C=C/CCC)[C@@](O)(O3)C(C)(C)/C=C/[C@@H](C1)O2`, for which the Activity result in assay [5], in assay [7], in assay [11] and in [15] was “Dose-dependent effect” each time. In addition, the inhibition entry in assay [6] and in assay [14] was “inactive” throughout. For the same molecule, in assay [8], the Ki was determined as 1.08 nM. Moreover, the inhibition result in assay [9] and in [12] was “Active” throughout. The outcome in [2], in [10], in assay [3] and in assay [13] was Active.
Turning to `CCC/C=C/C=C/C(=O)O[C@H]1/C(=C/C(=O)OC)C[C@H]2C[C@H]([C@@H](C)O)OC(=O)C[C@H](O)C[C@@H]3C[C@H](OC(C)=O)C(C)(C)[C@](O)(C[C@@H]4C/C(=C/C(=O)OC)C[C@H](/C=C/C(C)(C)[C@]1(O)O2)O4)O3`, the outcome in [16] and in assay [17] was Active. Also, the inhibition entry in [18] and in assay [19] was “Dose-dependent effect” in each case. In addition, the outcome in assay [2] and in assay [3] was inactive.
